The source made the active and inactive calls. No cut-off for these calls is given here.
What was measured:
Rhodesain = Rhodesain (Trypanosoma brucei rhodesiense, UniProt Q95PM0); test: Inhibition of Trypanosoma brucei rhodesiense rhodesain using Cbz-Phe-Arg-AMC as substrate by fluorimetric method
Method in brief: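 Fluorescence-based protease assay. IC50 was converted to Ki by the Cheng-Prusoff equation. Values are the average of two measurements, each run in duplicate.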

Mdr1a = test: Efflux ratio of permeability across pig LLC-PK1 cells expressing mouse Mdr1a at 1 uM after 3.5 hrs by LC-MS/MS analysis; format: ADME, cell-based, Sus scrofa
Method in brief: (§1)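 Porcine kidney LLC-PK1 cells stably transfected with human ABCB1 (MDR1) or mouse Abcb1a (Mdr1a). Cells were grown with 10% FCS and 100 ng/mL colchicine and seeded on permeable inserts, then assayed on day 4. Compound was added at 1 μM to the apical or basolateral side, and transport was run in both directions in triplicate at 37 °C, 5% CO2. Donor and receiver were sampled at 3.5 h and quantified by LC–MS/MS. Lucifer yellow was used as the monolayer tightness control.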

Procathepsin L = Procathepsin L (Homo sapiens, UniProt P07711); test: Inhibition of human CatL using Cbz-Phe-Arg-AMC as substrate measured over 30 mins by fluorimetric method
Chain of Procathepsin L (P07711 whole entry): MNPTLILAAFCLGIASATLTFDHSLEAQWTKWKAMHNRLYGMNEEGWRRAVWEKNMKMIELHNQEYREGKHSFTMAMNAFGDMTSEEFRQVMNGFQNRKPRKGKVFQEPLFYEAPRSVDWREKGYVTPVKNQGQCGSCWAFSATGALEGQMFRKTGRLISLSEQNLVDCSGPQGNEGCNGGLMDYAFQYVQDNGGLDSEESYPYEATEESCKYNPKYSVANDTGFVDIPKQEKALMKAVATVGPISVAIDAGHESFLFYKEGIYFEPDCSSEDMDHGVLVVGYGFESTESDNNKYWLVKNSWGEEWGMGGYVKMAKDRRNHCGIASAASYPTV

[1] = test system: Trypanosoma brucei brucei; test: Antitrypanosomal activity against Trypanosoma brucei brucei TC 221 assessed as parasite growth inhibition after 72 hrs by Alamar blue assay; format: functional; conditions: TC 221, 72 h
MDR1 = test: Efflux ratio of permeability across pig LLC-PK1 cells expressing human MDR1 at 1 uM after 3.5 hrs by LC-MS/MS analysis; format: ADME, cell-based, Sus scrofa; method in brief: as §1
[2] = test system: Trypanosoma brucei rhodesiense; test: Antitrypanosomal activity against bloodstream form of Trypanosoma brucei rhodesiense STIB 900 infected in NMRI mouse assessed as reduction of parasitemia at 25 mg/kg, ip bid administered for 4 consecutive days starting 3 days post infection measured 24 hrs post last dose; format: functional, organism-based
Method in brief: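 Mice infected with T. b. rhodesiense STIB900 (acute model); dosing from day 3 post-infection on four consecutive days, 25 mg kg⁻¹ i.p. twice daily, 0.1 mL/10 g; three infected-untreated controls; parasitaemia monitored by tail-snip blood smears twice weekly for two weeks, then weekly to day 60; relapse day recorded post-infection.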

[3] = Drug uptake in bloodstream form of Trypanosoma brucei rhodesiense STIB 900 infected NMRI mouse blood at 25 mg/kg, ip bid administered for 4 consecutive days starting 3 days post infection measured at 1 hr post last dose; format: ADME, organism-based; conditions: read-out: Drug uptake
[4] = Drug uptake in bloodstream form of Trypanosoma brucei rhodesiense STIB 900 infected NMRI mouse blood at 25 mg/kg, ip bid administered for 4 consecutive days starting 3 days post infection measured at 4 hrs post last dose; format: ADME, organism-based; conditions: read-out: Drug uptake
[5] = Drug uptake in bloodstream form of Trypanosoma brucei rhodesiense STIB 900 infected NMRI mouse blood at 25 mg/kg, ip bid administered for 4 consecutive days starting 3 days post infection measured at 16 hrs post last dose; format: ADME, organism-based; conditions: read-out: Drug uptake
[6] = test system: Trypanosoma brucei rhodesiense; test: Antitrypanosomal activity against bloodstream form of Trypanosoma brucei rhodesiense STIB 900 assessed as parasite growth inhibition after 72 hrs by Alamar blue assay; format: functional
Method in brief: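 T. b. rhodesiense STIB900 bloodstream trypomastigotes; cell-growth inhibition read by Alamar blue; IC50 as average of at least 2 measurements.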

[7] = Selectivity index, ratio of Ki for human CatL to Ki for Trypanosoma brucei rhodesiense rhodesain
Method in brief: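 Ki from IC50 via Cheng–Prusoff in fluorescence-based protease assay; index = Ki(hCatL)/Ki(RD); Ki as average of two measurements, each in duplicate.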

[8] = test system: Trypanosoma brucei rhodesiense; test: Antitrypanosomal activity against bloodstream form of Trypanosoma brucei rhodesiense STIB 900 assessed as parasite growth inhibition incubated for 24 to 48 hrs followed by 72 hrs recovery by Alamar blue assay; format: functional
L6 = test: Cytotoxicity against rat L6 cells after 72 hrs by Alamar blue assay; format: cell-based
Method in brief: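 Rat skeletal myoblast L6 cells, growth inhibition; IC50 as average of at least 2 measurements.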

[9] = Selectivity index, ratio of IC50 for rat L6 cells to IC50 for bloodstream form of Trypanosoma brucei rhodesiense STIB 900; format: toxicity; conditions: for selectivity ratio: L6 cells, read-out: Ratio IC50
Method in brief: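 Ratio of L6 cell IC50 to T. b. rhodesiense STIB900 trypomastigote IC50.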

[10] = molecular target: Rhodesain (Trypanosoma brucei rhodesiense) (UniProt Q95PM0); test: Inhibition of Trypanosoma brucei rhodesiense rhodesain at 20 uM using Cbz-Phe-Arg-AMC as substrate by fluorimetric method relative to control
Chain of Rhodesain (Trypanosoma brucei rhodesiense) (Q95PM0 1-450): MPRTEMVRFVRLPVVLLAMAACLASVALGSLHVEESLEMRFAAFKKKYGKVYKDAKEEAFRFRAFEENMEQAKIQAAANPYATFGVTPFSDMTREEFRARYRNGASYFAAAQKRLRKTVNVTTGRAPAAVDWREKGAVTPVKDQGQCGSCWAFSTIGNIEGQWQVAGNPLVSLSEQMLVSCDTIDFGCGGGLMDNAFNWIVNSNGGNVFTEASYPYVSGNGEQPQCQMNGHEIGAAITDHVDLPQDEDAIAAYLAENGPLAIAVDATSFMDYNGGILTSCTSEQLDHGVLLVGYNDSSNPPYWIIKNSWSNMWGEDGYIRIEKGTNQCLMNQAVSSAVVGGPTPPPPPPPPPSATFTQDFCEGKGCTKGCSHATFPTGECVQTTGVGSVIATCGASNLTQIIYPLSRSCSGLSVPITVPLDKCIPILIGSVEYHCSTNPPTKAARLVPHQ

[11] = Trypanosoma brucei, STIB 900, 72 h

Chain of Rhodesain (Q95PM0 whole entry): as the sequence (Q95PM0 1-450) above

Compound | Ki (Rhodesain) | Ki (Procathepsin L) | IC50 [6, 11] | Ratio Ki [7] | IC50 (L6; Rattus norvegicus, L6, 72 h) | selectivity ratio [9] | further results
N#CC1(NC(=O)[C@@H]2Cc3ccc(c(Cl)c3)OCCCCOc3cc4c(cc3C(=O)N2)CCCC4)CC1 | 26 nM | 3 nM |  |  |  |  | efflux ratio at 3.5 h, 1 µM (Mdr1a): 38; IC50 [1]: 1 nM; efflux ratio at 3.5 h, 1 µM (MDR1): 26
CSc1ccc2c(c1)C(=O)N[C@H](C(=O)NC1(C#N)CC1)Cc1ccc(c(Cl)c1)OC/C=C/CO2 |  |  |  |  |  |  | Activity [2]: inactive; concentration at 1 h [3]: 951 ng/mL; concentration at 4 h [4]: 66.4 ng/mL; concentration at 16 h [5]: < 10 ng/mL
N#CC1(NC(=O)[C@@H]2Cc3ccc(c(Cl)c3)OC/C=C/COc3cc(C(F)(F)F)ccc3C(=O)N2)CC1 | 20.2 nM | 2.4 nM | 2 nM | 0.1 | 37000 nM | 18500 | growth inhibition (GI) [8]: Active
N#CC1(NC(=O)[C@@H]2Cc3ccc(c(Cl)c3)OC/C=C/COc3c(F)cc(F)cc3C(=O)N2)CC1 |  |  |  |  |  |  | growth inhibition (GI) [8]: Active
N#CC1(NC(=O)[C@@H]2Cc3ccc(c(Cl)c3)OC/C=C/COc3cc(-c4cnn(C(F)F)c4)ccc3C(=O)N2)CC1 (mixture of isomers) | 5.4 nM | 7.4 nM | 336 nM | 1.4 | 44300 nM | 132 | 
N#CC1(NC(=O)[C@@H]2Cc3ccc(c(Cl)c3)OC/C=C/Cn3c(=O)c(cc4cc(Cl)ccc43)C(=O)N2)CC1 (mixture of isomers) | 299 nM | 274 nM | 8 nM | 0.9 | 16200 nM | 2020 | 
N#CC1(NC(=O)[C@@H]2Cc3ccc(c(Cl)c3)OCC#CCOc3c(F)cc(F)cc3C(=O)N2)CC1 (single isomer, unassigned; atropisomer 2) [listing 1 of 2 here] | 4.8 nM | 1.2 nM |  |  |  |  | IC50 [6]: 4 nM; IC50 (L6; l6): 47100 nM; Ratio IC50 [9]: 11775
N#CC1(NC(=O)[C@@H]2Cc3ccc(c(Cl)c3)OC/C=C/COc3ccc(-c4ccc(F)cc4)cc3C(=O)N2)CC1 (mixture of isomers) | 2 nM | 15.5 nM | 347 nM | 7.8 | 45300 nM | 131 | 
CS(=O)(=O)c1ccc2c(c1)C(=O)N[C@H](C(=O)NC1(C#N)CC1)Cc1ccc(c(Cl)c1)OC/C=C/CO2 | 6.1 nM | 3.7 nM | 332 nM | 0.6 | > 100000 nM |  | 
N#CC1(NC(=O)[C@@H]2Cc3ccc(c(Cl)c3)OC/C=C/CCn3nc(cc3-c3ccccc3)C(=O)N2)CC1 | 5.2 nM | 55.7 nM | 0.6 nM | 11 | 40000 nM | 66700 | 
N#CC1(NC(=O)[C@@H]2Cc3ccc(c(I)c3)OC/C=C/COc3cc(C(F)(F)F)ccc3C(=O)N2)CC1 (mixture of isomers) | 8.7 nM | 5.6 nM | 300 nM | 0.6 | 30200 nM | 101 | 
N#CC1(NC(=O)[C@@H]2Cc3ccc(c(Cl)c3)OC/C=C/CCn3nc(cc3C3CC3)C(=O)N2)CC1 | 17.2 nM | 2.5 nM | 5 nM | 0.1 | 60600 nM | 12100 | growth inhibition (GI) [8]: Active
N#CC1(NC(=O)[C@@H]2Cc3ccc(c(Cl)c3)OC/C=C/COc3cc(-c4ccc(Cl)nc4)ccc3C(=O)N2)CC1 (mixture of isomers) | 3 nM | 7.3 nM | 338 nM | 2.4 | 6490 nM | 19 | 
N#CC1(NC(=O)[C@@H]2Cc3ccc(c(Cl)c3)OCC#CCOc3c(F)cc(F)cc3C(=O)N2)CC1 (single isomer, unassigned; atropisomer 1) [listing 1 of 2 here] |  |  |  | 0.3 |  |  | 
N#CC1(NC(=O)[C@@H]2Cc3ccc(c(Cl)c3)OC/C=C/COc3ccccc3C(C(F)(F)F)N2)CC1 (some centres undefined) | 258 nM | 443 nM | 9500 nM |  |  |  | 
Cc1cc2nn1CC/C=C/COc1ccc(cc1Cl)C[C@@H](C(=O)NC1(C#N)CC1)NC2=O (mixture of isomers) | 52.4 nM | 40.3 nM | 6 nM | 0.8 | > 100000 nM |  | 
N#CC1(NC(=O)[C@@H]2Cc3ccc(c(-c4cccnc4)c3)OCCCCOc3ccccc3C(=O)N2)CC1 | 837 nM | 997 nM | 1930 nM | 1.2 | > 100000 nM |  | 
N#CC1(NC(=O)[C@@H]2Cc3ccc(c(-c4cccnc4)c3)OCCCCOc3cc(C(F)(F)F)ccc3C(=O)N2)CC1 | 751 nM | 824 nM | 18 nM | 1.1 | 72200 nM | 4010 | 
N#CC1(NC(=O)[C@@H]2Cc3ccc(c(I)c3)OCCCCOc3cc(C(F)(F)F)ccc3C(=O)N2)CC1 | 57.4 nM | 5.8 nM | 30 nM | 0.1 | 56800 nM | 1890 | 
N#CC1(NC(=O)[C@@H]2Cc3ccc(c(Cl)c3)OC/C=C/Cn3cccc(c3=O)C(=O)N2)CC1 | > 20000 nM | > 20000 nM | 47800 nM |  | > 100000 nM |  | 
N#CC1(NC(=O)[C@@H]2Cc3ccc(c(-c4cc[nH]n4)c3)OCCCCOc3ccccc3C(=O)N2)CC1 | 1090 nM | 1110 nM | 1230 nM | 1 | 86500 nM | 70 | 
N#CC1(NC(=O)[C@@H]2Cc3ccc(c(I)c3)OC/C=C/COc3ccccc3C(=O)N2)CC1 | 2.5 nM |  |  |  |  |  | 
N#CC1(NC(=O)[C@@H]2Cc3ccc(c(Cl)c3)OCC#CCOc3c(F)cc(F)cc3C(=O)N2)CC1 (single isomer, unassigned; atropisomer 2) [listing 2 of 2 here] |  |  |  | 0.3 |  |  | 
CC(C)(C)c1cc2nn1CC/C=C/COc1ccc(cc1Cl)C[C@@H](C(=O)NC1(C#N)CC1)NC2=O | 18 nM | 2.3 nM | 0.6 nM | 0.1 | 38500 nM | 64200 | 
CS(=O)(=O)c1ccc2c(c1)C(=O)N[C@H](C(=O)NC1(C#N)CC1)Cc1ccc(c(Cl)c1)OC[C@H]1O[C@@H]1CO2 (mixture of isomers) | 135 nM | 4.6 nM | 16900 nM | 0.03 | 84700 nM | 5 | 
Cn1cc(-c2cc3ccc2OCCCCOc2cc(C(F)(F)F)ccc2C(=O)N[C@H](C(=O)NC2(C#N)CC2)C3)cn1 | 870 nM | 676 nM | 19 nM | 0.8 | > 100000 nM |  | 
N#CC1(NC(=O)[C@@H]2Cc3ccc(c(Cl)c3)OC/C=C/COc3cc4ccccc4cc3C(=O)N2)CC1 (mixture of isomers) | 1 nM | 1.2 nM | 0.5 nM | 1.2 | 43800 nM | 87600 | 
N#CC1(NC(=O)[C@@H]2Cc3ccc(c(-c4cc[nH]n4)c3)OCCCCOc3cc(C(F)(F)F)ccc3C(=O)N2)CC1 |  | 1360 nM | 140 nM |  | > 100000 nM |  | inhibition [10]: 45%
N#CC1(NC(=O)[C@@H]2Cc3ccc(c(-c4cncnc4)c3)OCCCCOc3cc(C(F)(F)F)ccc3C(=O)N2)CC1 | > 20000 nM | 6390 nM | 509 nM |  | > 100000 nM |  | 
N#CC1(NC(=O)[C@@H]2Cc3ccc(c(Cl)c3)OCC#CCOc3c(F)cc(F)cc3C(=O)N2)CC1 (single isomer, unassigned; atropisomer 1) [listing 2 of 2 here] | 80.6 nM | 24.1 nM | 8 nM |  | 45600 nM |  | Ratio IC50 [9]: 5700

— ChEMBL document CHEMBL4043299, “Repurposing a Library of Human Cathepsin L Ligands: Identification of Macrocyclic Lactams as Potent Rhodesain and Trypanosoma brucei Inhibitors” (J Med Chem, 2018)
